Assay results published in PubChem BioAssay.
Active and inactive are the calls of the source.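 How the source made its calls, unless noted: active means inhibition at or above 50% at 10 µM; inactive means inhibition below 50%.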

What was measured:
[1] = inhibitors of TNFa-induced NFkB p65 translocation, primary screen, imaging, HUVEC, MLSMR starter and 10KST1 sets (AID 438;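 active means inhibition above 20% together with a positive visual image hit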;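 further: compound added about 3h40 before a 20 min TNFalpha stimulation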;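 on inhibition: signal is the nuclear over cytoplasmic p65 intensity ratio per well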); conditions: HUVEC TNFa-induced p65 nuclear translocation; cell count: measured here: nuclei count (cytotoxicity indicator), at 2.08 µM; inhibition: at 2 µM, stronger effect = higher value, 0% TNFa-plus-vehicle, 100% no-TNFa wells
[2] = inhibitors of mutant huntingtin aggregation, primary screen, imaging, exon1htt(103Q)mCFP cells, high-content imaging (AID 483;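 active means visual image review flags a hit and inhibition of aggregation exceeds 20%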;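 further: compound exposure lasted 3 days before fixation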;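 on nuclei count: percent of the per-plate median nuclei count of sample wells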); conditions: exon1htt(103Q)mCFP cell line, aggregate imaging, at 2 µM; inhibition of aggregation: stronger effect = higher value; nuclei count: measured here: cell count, toxicity
[3] = inhibitors of E-selectin induction by TNFa, primary screen, imaging, HUVEC, immunofluorescence, MLSMR starter and 10KST1 sets (AID 487;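 active means visually confirmed hit in the image check and inhibition above 20%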;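 on inhibition: signal is fraction of cell area covered by stained E-selectin grains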;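 on nuclei count: 100% = median nuclei count of all wells on the same plate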); conditions: HUVEC TNFalpha-induced E-selectin immunofluorescence imaging, at 2 µM; inhibition: stronger effect = higher value; nuclei count: measured here: cell number, toxicity
[4] = target: Voltage-gated potassium channel subunit beta-2 (Rattus norvegicus) (UniProt P62483); assay: KvBeta enzyme negative modulators, primary screen, biochemical, NADPH fluorescence (AID 622;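 active means fluorescence slope higher than the sample average by over 3 SD, cut at about -0.22 in these data, passing the limit was not always enough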;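 further: slope of raw intensity against log time taken from 70 to 1610 s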); conditions: recombinant KvBeta, 4-cyanobenzaldehyde reduction, at 10 µM, stronger effect = higher value
Chain of Voltage-gated potassium channel subunit beta-2 (Rattus norvegicus) (P62483 whole entry, looked up): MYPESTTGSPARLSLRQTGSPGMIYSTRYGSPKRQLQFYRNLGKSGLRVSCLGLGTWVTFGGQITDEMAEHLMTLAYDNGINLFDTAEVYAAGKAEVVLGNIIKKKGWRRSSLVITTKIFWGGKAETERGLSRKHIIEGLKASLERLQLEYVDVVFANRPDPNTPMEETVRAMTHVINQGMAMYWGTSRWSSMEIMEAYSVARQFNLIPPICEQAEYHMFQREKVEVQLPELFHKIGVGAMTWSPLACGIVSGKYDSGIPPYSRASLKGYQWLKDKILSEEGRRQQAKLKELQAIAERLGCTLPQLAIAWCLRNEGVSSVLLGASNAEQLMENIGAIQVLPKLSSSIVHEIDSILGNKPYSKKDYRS

[5] = target: Voltage-gated potassium channel subunit beta-2 (Rattus norvegicus) (UniProt P62483); assay: KvBeta positive modulators, primary screen, biochemical, NADPH fluorescence (AID 623;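 active means NADPH fluorescence slope more negative than the mean of all samples by about 3 SD, 99.7% confidence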;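 further: fluorescence intensity change per second fitted from 20 to 320 s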); conditions: Recombinant KvBeta, NADPH fluorescence decrease slope, 10 min; at 10 µM; stronger effect = lower value
[6] = target: Muscarinic acetylcholine receptor M4 (Homo sapiens) (UniProt P08173); assay: compounds altering M4/GIRK thallium flux, either direction, primary screen, M4 allosteric agonist project, cell-based, HEK293 M4/GIRK, BTC-AM (AID 625;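 active means fluorescence slope after compound addition differing from the mean of all tested samples at 99.7% confidence, mostly higher but some lower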;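 further: thallium influx through GIRK channels coupled to M4 in HEK293 cells with BTC-AM dye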); conditions: at 10 µM, actives lie on both sides
Chain of Muscarinic acetylcholine receptor M4 (Homo sapiens) (P08173 whole entry, looked up): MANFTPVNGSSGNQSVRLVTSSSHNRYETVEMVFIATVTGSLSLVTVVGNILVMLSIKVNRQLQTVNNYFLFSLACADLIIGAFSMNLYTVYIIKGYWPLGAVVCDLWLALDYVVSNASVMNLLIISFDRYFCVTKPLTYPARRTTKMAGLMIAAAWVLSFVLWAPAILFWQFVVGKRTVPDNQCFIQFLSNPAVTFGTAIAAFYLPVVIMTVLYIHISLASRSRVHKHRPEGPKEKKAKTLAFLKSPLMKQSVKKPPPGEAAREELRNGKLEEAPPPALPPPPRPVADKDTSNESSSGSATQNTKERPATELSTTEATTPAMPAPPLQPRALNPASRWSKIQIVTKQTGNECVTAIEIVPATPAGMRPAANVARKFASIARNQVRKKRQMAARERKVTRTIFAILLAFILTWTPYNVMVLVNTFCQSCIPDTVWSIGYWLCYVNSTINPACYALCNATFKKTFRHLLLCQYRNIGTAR
How it was run: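 Material: HEK293 cells with M4 receptor and GIRK channels; Times: cells overnight at 37 °C, BTC-AM loading 1 h, reads 2 min total; Technique: kinetic BTC-AM fluorescence sampled at 1 Hz, 10 s pre-addition baseline; Read-out basis: slope over 15–24 s of trace normalized to starting intensity; Controls: carbachol positive, DMSO negative.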

[7] = inhibitors of Sendai virus-induced IRF3 signaling, primary screen, TLR/RLR signaling modifier project, cell-based, Sendai virus stimulus, luciferase, 10K MLSCN set (AID 602276); conditions: HEK293 RL24 IRF3 luciferase reporter, at 10 µM, stronger effect = higher value;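 further: firefly luciferase from ISG56 promoter only with Renilla not read in this screen; 0% = Sendai virus plus DMSO and 100% = medium plus DMSO without virus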
[8] = inhibitors of poly I:C-induced TLR3 signaling, primary screen, cell-based, poly I:C stimulus, luciferase, 10K MLSCN set (AID 602277;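 active means inhibition of the reporter signal at or above 50%; inactive means inhibition below 50%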); conditions: HEK293-TLR3 RL24 IRF3 luciferase reporter, at 10 µM, stronger effect = higher value

Compound | cell count [1] | inhibition [1] | inhibition of aggregation [2] | nuclei count [2] | inhibition [3] | nuclei count [3] | fluorescence slope [4] | NADPH fluorescence slope [5] | fluorescence slope [6] | inhibition [7] | inhibition [8]
CCCn1nnnc1SCC(=O)c1ccc2c(c1)OCCO2 | 571 | 2.6% (inactive) | -22.6% (inactive) | 120% | 34% (inactive) | 101% | -0.441 (inactive) | 0.000111 (inactive) | 0.00722 (inactive) | -31.3% (inactive) | -69.8% (inactive)
Cc1ccc(NC(=O)C2CCCN2C(=O)Oc2ccccc2)cc1 (stereo not drawn) | 344 | 6% (inactive) | 3.9% (inactive) | 88.6% | 26.5% (inactive) | 79.2% | -0.41 (inactive) | -6.8e-06 (inactive) | 0.00654 (inactive) | 5.65% (inactive) | 12.3% (inactive)
Cc1cccc(NC(=O)c2cc3n(n2)C(C(F)(F)F)CC(c2ccc4c(c2)OCO4)N3)c1 (stereo not drawn) | 555 | -6.9% (inactive) | 0.5% (inactive) | 82.7% | 45.8% (inactive) | 127% | -0.546 (inactive) | -3.2e-05 (inactive) | 0.00563 (inactive) | 25.3% (inactive) | 25.4% (inactive)
CCOC(=O)C1CCN(c2c(NCCCN(CC)c3ccccc3)c(=O)c2=O)CC1 | 266 | 5.2% (inactive) | 8.3% (inactive) | 97.6% | -20.2% (inactive) | 95.4% | -0.43 (inactive) | -0.000398 (inactive) | 0.00476 (inactive) | 2.28% (inactive) | 9.33% (inactive)
COCCN1CN(S(=O)(=O)c2ccccc2)c2nc3ccccc3nc21 | 307 | 8.3% (inactive) | -0.3% (inactive) | 94.4% | -47.3% (inactive) | 160% | -0.54 (inactive) | -0.000125 (inactive) | 0.00322 (inactive) | 13.6% (inactive) | 17.4% (inactive)
CCc1nnc(NC(=O)C2CCN(c3nccc(C)n3)CC2)s1 | 533 | 0.5% (inactive) | 0.2% (inactive) | 103% | -13.3% (inactive) | 96.9% | -0.317 (inactive) | -3.6e-05 (inactive) | 0.00544 (inactive) | 11% (inactive) | 14.7% (inactive)
Cc1ccc(Oc2ccc(-c3nc(N)nc(N)n3)cc2)cc1 | 366 | -6% (inactive) | 9% (inactive) | 105% | -62.6% (inactive) | 125% | -0.547 (inactive) | -2.9e-05 (inactive) | 0.00425 (inactive) | 7.07% (inactive) | 11.6% (inactive)
Cc1c(C(=O)O)oc2ccc(S(=O)(=O)NCc3ccccc3)cc12 | 675 | -4.8% (inactive) | 21.7% (inactive) | 108% | -38.4% (inactive) | 110% | -0.432 (inactive) | 4.7e-05 (inactive) | 0.00586 (inactive) | -0.0664% (inactive) | 11.8% (inactive)
Cc1cccc(N2CCN(C(=O)c3ccc(NS(=O)(=O)c4c(C)noc4C)cc3)CC2)c1C | 334 | 5.4% (inactive) | -23.1% (inactive) | 97.7% | -283% (inactive) | 84.9% | -0.545 (inactive) | -7.3e-05 (inactive) | 0.00603 (inactive) | -6.14% (inactive) | -0.151% (inactive)
CCc1ccccc1N=C1SCC(=O)N1C | 368 | -8.5% (inactive) | 19.1% (inactive) | 69.3% | -50.2% (inactive) | 111% | -0.412 (inactive) | 7.8e-05 (inactive) | 0.00583 (inactive) | 6.15% (inactive) | 13.2% (inactive)
COC(=O)c1cn(-c2ccccc2)nc1C(=O)OC | 232 | 5.8% (inactive) | -0.8% (inactive) | 92.6% | 24% (inactive) | 77.4% | -0.441 (inactive) | -7.4e-05 (inactive) | 0.00607 (inactive) | 4.01% (inactive) | 1.15% (inactive)
COCCCNC(=O)CCc1nc(-c2ccccc2Cl)no1 | 476 | 8.6% (inactive) | -10.1% (inactive) | 95.7% | -130% (inactive) | 132% | -0.556 (inactive) | -9.5e-06 (inactive) | 0.00327 (inactive) | 17.7% (inactive) | 23.4% (inactive)
CCOC(=O)c1c(NC(=O)OC)sc(C(=O)N(C)C)c1C | 321 | -5.4% (inactive) | 1.3% (inactive) | 103% | 1.1% (inactive) | 115% | -0.312 (inactive) | -4.5e-05 (inactive) | 0.00682 (inactive) | 7.2% (inactive) | 14.6% (inactive)
O=C(NCCc1cccc(Cl)c1)c1cccnc1 | 341 | -8% (inactive) | -14.1% (inactive) | 95.5% | -194% (inactive) | 119% | -0.562 (inactive) | -1.7e-05 (inactive) | 0.00601 (inactive) | -14.6% (inactive) | -52% (inactive)
COC(=O)c1ccccc1S(=O)(=O)N(Cc1cc2cc3c(cc2[nH]c1=O)OCO3)C1CCCCC1 | 532 | -3.6% (inactive) | -4.8% (inactive) | 134% | -71.1% (inactive) | 161% | -0.487 (inactive) | -9.9e-05 (inactive) | 0.00583 (inactive) | -3.7% (inactive) | -14.5% (inactive)
CC(C(=O)NC1CCCCCC1)N(c1ccccc1)S(C)(=O)=O (stereo not drawn) | 370 | 1.9% (inactive) | 4.5% (inactive) | 108% | -7.4% (inactive) | 97% | -0.548 (inactive) | -0.000126 (inactive) | 0.00352 (inactive) | 15.7% (inactive) | 3.26% (inactive)
CCOc1ccc(NC(=O)CN(C)S(=O)(=O)c2cccs2)cc1 | 650 | -12% (inactive) | -4.9% (inactive) | 104% | -22.6% (inactive) | 113% | -0.587 (inactive) | -3.3e-05 (inactive) | 0.00617 (inactive) | -60.5% (inactive) | -62.8% (inactive)
CN(CC(=O)Nc1ccncc1)S(=O)(=O)c1ccccc1 | 351 | 4.9% (inactive) | 11.1% (inactive) | 108% | -141% (inactive) | 148% | -0.432 (inactive) | -7.6e-05 (inactive) | 0.00615 (inactive) | 14.3% (inactive) | 2.23% (inactive)
CCN(CC)c1ccc(NC(=O)c2[nH]c(C)c(C(C)=O)c2C)c(C)c1 | 911 | 7.1% (inactive) | 8.4% (inactive) | 109% | -105% (inactive) | 136% | -0.555 (inactive) | -3.3e-05 (inactive) | 0.00732 (inactive) | 2.56% (inactive) | -8.53% (inactive)
CCCCNC(=O)c1cc(-c2ccc(F)cc2)on1 | 240 | -2.8% (inactive) | 5.2% (inactive) | 106% | -39.2% (inactive) | 120% | -0.483 (inactive) | -3.3e-05 (inactive) | 0.00454 (inactive) | -21.5% (inactive) | -168% (inactive)
COc1cc(C(=O)Nc2ccc3c(c2)C(=O)N(CCC(=O)O)C3=O)cc(OC)c1OC | 469 | 2% (inactive) | 4.8% (inactive) | 89.5% | -37.8% (inactive) | 87.3% | -0.488 (inactive) | -4.2e-05 (inactive) | 0.00491 (inactive) | 12.6% (inactive) | 18% (inactive)
Cc1ccc(N2CCN(C(=O)c3ccccc3Br)CC2)c(C)c1 | 655 | -20.4% (inactive) | 0% (inactive) | 91.9% | -13.4% (inactive) | 101% | -0.532 (inactive) | 5.2e-06 (inactive) | 0.00352 (inactive) | 15.2% (inactive) | 23.3% (inactive)
CC(C(=O)N1CCCCC1)n1ncn2cccc2c1=O (stereo not drawn) | 397 | -2.5% (inactive) | 0.4% (inactive) | 94.2% | -4.6% (inactive) | 97.4% | -0.595 (inactive) | -2.8e-05 (inactive) | 0.00463 (inactive) | 6.93% (inactive) | 98.3% (active)
COC(=O)C1=C(C)Nc2nnnn2C1c1ccc(Cl)cc1Cl (stereo not drawn) | 433 | 7.3% (inactive) | -5.9% (inactive) | 105% | 1.2% (inactive) | 105% | -0.482 (inactive) | -4.5e-05 (inactive) | 0.0056 (inactive) | 13.6% (inactive) | 19.3% (inactive)
Cc1ccc(NC(=O)N2CCC(c3nc4c(nnn4Cc4cccc(Cl)c4)c(=O)[nH]3)CC2)cc1 | 811 | -4.8% (inactive) | -2.1% (inactive) | 55.6% | -3.8% (inactive) | 124% | -0.569 (inactive) | -7.6e-06 (inactive) | 0.00576 (inactive) | 8.55% (inactive) | 21.7% (inactive)
CCCc1cc(=O)n2[nH]cnc2n1 | 285 | 11.4% (inactive) | -16% (inactive) | 80% | -11.2% (inactive) | 101% | -0.285 (inactive) | -1.5e-05 (inactive) | 0.00663 (inactive) | 11% (inactive) | 19.9% (inactive)
CCNC(=O)c1ccc(NS(=O)(=O)c2ccccc2)cc1 | 340 | -4.8% (inactive) | 16% (inactive) | 123% | -44.8% (inactive) | 102% | -0.551 (inactive) | -0.000105 (inactive) | 0.00291 (inactive) | 13.3% (inactive) | 12.4% (inactive)
O=C(OCc1cccs1)c1ccccc1NS(=O)(=O)c1ccc2c(c1)OCCO2 | 709 | -6.7% (inactive) | 10.3% (inactive) | 84.5% | 9.5% (inactive) | 108% | -0.626 (inactive) | -2.4e-05 (inactive) | 0.00639 (inactive) | 3.25% (inactive) | -18.1% (inactive)
